Measurements taken from ChEMBL document CHEMBL1255242, “Concentrations of dapivirine in the rhesus macaque and rabbit following once daily intravaginal administration of a gel formulation of [14C]dapivirine for 7 days” (Antimicrob Agents Chemother, 2008).

Experiments:
[1] = Drug level in rabbit cervical tissue at 0.5 ml/day administered intravaginally for 7 days measured 24 hrs after final dose by […]; format: ADME, Oryctolagus cuniculus; conditions: read-out: Drug uptake
Method in brief: (§1)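 Six female rabbits received 0.5 ml/day of [14C]dapivirine gel (nominal 0.09 mg/ml, 15 μCi/ml) intravaginally once daily for 7 days by feeding tube inserted about 6 cm, with a collar for about 8 h. Two rabbits per time point were killed at 1, 8 and 24 h after the final dose. PBS-rinsed vaginal wall and ectocervix were homogenized in 2:1 H2O-ACN and extracted with t-butylmethylether. A single LC-MS/MS run was used (0.250–250 ng/g; 10-point weighted quadratic calibration).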

[2] = Drug level in rhesus monkey ileac lymph node at 1 ml/day administered intravaginally for 7 days measured 48 hrs after final dose by LC-MS/MS analysis; format: ADME, tissue-based, Macaca mulatta; conditions: read-out: Drug uptake
Method in brief: (§2)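 Nine female macaques were sedated with ketamine (5–20 mg/kg) and given 1 ml/day of [14C]dapivirine gel (nominal 0.09 mg/ml, 15 μCi/ml) intravaginally once daily for 7 days. Three animals per time point were killed (iv pentobarbital, 65 mg/kg) at 1, 24 and 48 h after the final dose. Vaginal wall, ectocervix, and inguinal and iliac lymph nodes were assayed by LC-MS/MS (0.250–250 ng/g). Values below LLOQ were set to 0 for means.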

[3] = Drug level in rhesus monkey vaginal tissue at 1 ml/day administered intravaginally 7 days measured 1 hr after final dose by LC-MS/MS analysis; format: ADME, Macaca mulatta, Vagina; conditions: read-out: Drug uptake; method in brief: as §2
[4] = Drug level in rhesus monkey inguinal lymph node at 1 ml/day administered intravaginally for 7 days measured 1 hr after final dose by LC-MS/MS analysis; format: ADME, tissue-based, Macaca mulatta; conditions: read-out: Drug uptake; method in brief: as §2
[5] = Drug level in rhesus monkey ileac lymph node at 1 ml/day administered intravaginally for 7 days measured 1 hr after final dose by LC-MS/MS analysis; format: ADME, tissue-based, Macaca mulatta; conditions: read-out: Drug uptake; method in brief: as §2
[6] = test system: Plasma; test: Drug level in rhesus monkey plasma at 1 ml/day administered intravaginally for 7 days by LC-MS/MS analysis; format: ADME, cell-free, Macaca mulatta; conditions: other, 168 h, in the assay text read “liquid scintillation counting” for “LC-MS/MS analysis”
[7] = Drug level in rhesus monkey inguinal lymph node at 1 ml/day administered intravaginally for 7 days measured 24 hrs after final dose by LC-MS/MS analysis; format: ADME, tissue-based, Macaca mulatta; conditions: read-out: Drug uptake; method in brief: as §2
[8] = test system: Plasma; test: Drug level in rabbit plasma at 0.5 ml/day administered intravaginally for 7 days by liquid scintillation counting; conditions: other, 168 h
[9] = Drug level in rhesus monkey vaginal tissue at 1 ml/day administered intravaginally for 7 days measured 48 hrs after final dose by LC-MS/MS analysis; format: ADME, Macaca mulatta, Vagina; conditions: read-out: Drug uptake; method in brief: as §2
[10] = Drug level in rhesus monkey cervical tissue at 1 ml/day administered intravaginally for 7 days measured 48 hrs after final dose by LC-MS/MS analysis; format: ADME, Macaca mulatta; conditions: read-out: Drug uptake; method in brief: as §2
[11] = Drug level in rhesus monkey vaginal tissue at 1 ml/day administered intravaginally for 7 days measured 24 hrs after final dose by LC-MS/MS analysis; format: ADME, Macaca mulatta, Vagina; conditions: read-out: Drug uptake; method in brief: as §2
[12] = Drug level in rabbit vaginal tissue at 0.5 ml/day administered intravaginally for 7 days measured 1 hr after final dose by […]; format: ADME, Oryctolagus cuniculus, Vagina; conditions: read-out: Drug uptake; method in brief: as §1
[13] = Drug level in rhesus monkey ileac lymph node at 1 ml/day administered intravaginally for 7 days measured 24 hrs after final dose by LC-MS/MS analysis; format: ADME, tissue-based, Macaca mulatta; conditions: read-out: Drug uptake; method in brief: as §2
[14] = Drug level in rhesus monkey cervical tissue at 1 ml/day administered intravaginally for 7 days measured 1 hr after final dose by LC-MS/MS analysis; format: ADME, Macaca mulatta; conditions: read-out: Drug uptake; method in brief: as §2
[15] = Drug level in rhesus monkey cervical tissue at 1 ml/day administered intravaginally for 7 days measured 24 hrs after final dose by LC-MS/MS analysis; format: ADME, Macaca mulatta; conditions: read-out: Drug uptake; method in brief: as §2
[16] = Drug level in rhesus monkey inguinal lymph node at 1 ml/day administered intravaginally for 7 days measured 48 hrs after final dose by LC-MS/MS analysis; format: ADME, tissue-based, Macaca mulatta; conditions: read-out: Drug uptake; method in brief: as §2

concentration at 24 h [1]: ≥ 2.5 ng/g
concentration at 48 h [2]: 1.16 ng/g
concentration at 1 h [3]: 4260 ng/g
concentration at 1 h [4]: 10.6 ng/g
concentration at 1 h [5]: 14.9 ng/g
Drug uptake [6]: <= 83 dpm/ml
concentration at 24 h [7]: 1.77 ng/g
Drug uptake [8]: 246 dpm/ml
concentration at 48 h [9]: 515 ng/g
concentration at 48 h [10]: 81 ng/g
concentration at 24 h [11]: 1160 ng/g
concentration at 1 h [12]: > 3000 ng/g
concentration at 24 h [13]: 11.6 ng/g
concentration at 1 h [14]: 2400 ng/g
concentration at 24 h [15]: 271 ng/g
concentration at 48 h [16]: 0.48 ng/g
Structure (SMILES): Cc1cc(C)c(Nc2ccnc(Nc3ccc([14C]#N)cc3)n2)c(C)c1 [[14C]DAPIVIRINE]
